As usually defined, the GI50 is the concentration giving 50% growth inhibition. Read a low GI50 as more potent growth inhibition.

The test system of assay [1] is HT-29. The assay can be described thus: Cell cycle arrest in human HT-29 cells assessed as accumulation at S phase at 1 uM after 72 hrs by flow cytometry. Type of assay: functional. The gist of the method: (§1)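 HT-29 cells incubated at 1 μM for 24, 48 or 72 h alongside untreated controls. (3-5) × 10⁵ cells fixed overnight in 70% ethanol at 4 °C, PBS-washed three times, then treated 1 h at room temperature with 1 mg/mL RNase A and 20 μg/mL propidium iodide. DNA content read by flow cytometry; apoptosis taken as % cells in sub-G1 peak. Representative of three independent experiments.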

The subject of assay [2] is HT-29. The assay can be described thus: Induction of apoptosis in human HT-29 cells assessed as accumulation at subG1 phase at 1 uM after 72 hrs by flow cytometry. The format is functional. The gist of the method:
as §1
On the technique in general: A flow cytometer gives signals particle by particle.

In assay [3] the test system is HT-29. Briefly: Cell cycle arrest in human HT-29 cells assessed as accumulation at G0/G1 phase at 1 uM after 24 hrs by flow cytometry. Type of assay: functional. In a few lines: as §1
Assay [4] deals with HT-29. Briefly: Induction of apoptosis in human HT-29 cells assessed as accumulation at subG1 phase at 1 uM after 48 hrs by flow cytometry. Type of assay: functional. The gist of the method:
as §1

Assay [5] relates to HT-29. The assay can be described thus: Cell cycle arrest in human HT-29 cells assessed as accumulation at G0/G1 phase at 1 uM after 48 hrs by flow cytometry. The format is functional. In a few lines: as §1
Assay [6] concerns HT-29. The assay can be described thus: Induction of apoptosis in human HT-29 cells assessed as accumulation at subG1 phase at 1 uM after 24 hrs by flow cytometry. Type of assay: functional. In a few lines:
as §1

Assay [7] concerns HT-29. Briefly: Induction of microtubule disruption in human HT-29 cells at 1 uM after 24 hrs. The format is cell-based. The gist of the method:
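HT-29 cells on poly-L-lysine coverslips exposed to 1 μM for 24 h, washed in HPEM (pH 6.6), fixed with 4% paraformaldehyde 15 min, permeabilized with 0.5% Triton X-100. Anti-α-tubulin mouse monoclonal (1:150, 1 h) then CY3 anti-mouse IgG (1 h, 4 °C); nuclei DAPI-stained; imaged by confocal microscopy. Representative of at least three experiments.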

Another assay deals with MDA-MB-231. Briefly: Cytotoxicity against human MDA-MB-231 cells after 72 hrs by SRB assay. The format is functional. As to conditions: MDA-MB-231, 72 h. In a few lines:
(§2)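 SRB growth assay: 5 × 10³ cells/well in RPMI, attached 18 h drug-free, then compound added in DMSO/H₂O 3:7 for 72 h. Fixed with cold 50% TCA 60 min at 4 °C, stained 0.4% SRB in 1% acetic acid 10 min, bound dye solubilized in Tris, OD 490 nm. GI50 from 100[(T−T0)/(C−T0)] = 50; mean of triplicates.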
Background: The SRB assay estimates cell density from bound dye.

In assay [8] the test system is HT-29. The assay can be described thus: Cytotoxicity against human HT-29 cells after 72 hrs by SRB assay. Type of assay: functional. As to conditions: HT-29, 72 h. In a few lines: as §2
Assay [9] concerns HT-29. The assay can be described thus: Cell cycle arrest in human HT-29 cells assessed as accumulation at G2/M phase at 1 uM after 72 hrs by flow cytometry. The format is functional. The gist of the method: as §1
The subject of assay [10] is HT-29. The assay can be described thus: Cell cycle arrest in human HT-29 cells assessed as accumulation at S phase at 1 uM after 24 hrs by flow cytometry. The format is functional. The gist of the method:
as §1

For assay [11], the system named is HT-29. The assay can be described thus: Cell cycle arrest in human HT-29 cells assessed as accumulation at G2/M phase at 1 uM after 48 hrs by flow cytometry. Type of assay: functional. The gist of the method: as §1
Assay [12] concerns HT-29. Briefly: Cell cycle arrest in human HT-29 cells assessed as accumulation at G2/M phase at 1 uM after 24 hrs by flow cytometry. The format is functional. In a few lines: as §1
Assay [13] deals with HT-29. Briefly: Cell cycle arrest in human HT-29 cells assessed as accumulation at S phase at 1 uM after 48 hrs by flow cytometry. Type of assay: functional. The gist of the method: as §1
For assay [14], the system named is HT-29. The assay can be described thus: Cell cycle arrest in human HT-29 cells assessed as accumulation at G0/G1 phase at 1 uM after 72 hrs by flow cytometry. The format is functional. The gist of the method:
as §1

For another assay, the system named is A549. Briefly: Cytotoxicity against human A549 cells after 72 hrs by SRB assay. Type of assay: functional. As to conditions: A549, 72 h. The gist of the method:
as §2

Calls of active or inactive are those of the source. The calls are words filed in the database; no cut-off is given here.

`CCOC(=O)COC(=O)[C@@H]1C(C=O)=Cc2cc3c(cc2[C@H]1c1cc(OC)c(OC)c(OC)c1)OCO3`: the Activity with HT-29 [1] was 19.2%; with HT-29 [2], 30.6%; in the assay on HT-29 [3], 1%; in the assay with HT-29 [4], 6.3%; in the assay with HT-29 [5], 4.7%; in the assay with HT-29 [6], 0.5%. Also, the Activity is recorded as 33.8% in the assay on HT-29 [9]; 0.9% in the assay with HT-29 [10]; 85.6% with HT-29 [11]; 97.6% in the assay on HT-29 [12]; 3.4% in the assay with HT-29 [13]; 16.4% in the assay on HT-29 [14]. Further, the outcome in the assay on HT-29 [7] was Active. Further, the values for the GI50 in the assay on MDA-MB-231, in the assay with HT-29 [8] and in the assay with A549 were 110 nM, 28 nM and 13 nM, respectively.

With `C=CCOC(=O)[C@@H]1C(C=O)=Cc2cc3c(cc2[C@H]1c1cc(OC)c(OC)c(OC)c1)OCO3`, the Activity was found to be 16.8% in the assay on HT-29 [1]; 41.6% in the assay with HT-29 [2]; 3.9% with HT-29 [3]; 1.8% in the assay on HT-29 [4]; 10.9% with HT-29 [5]; 0.3% in the assay on HT-29 [6]. Also, the Activity with HT-29 [9] is 8%; in the assay with HT-29 [10] it was 4.5%; in the assay with HT-29 [11] it was 83.4%; with HT-29 [12] it was 91.3%; in the assay with HT-29 [13] it was 3.9%; in the assay with HT-29 [14], 33.6%. The result in the assay with HT-29 [7] was Active. Moreover, the GI50 with MDA-MB-231 amounted to 150 nM; with HT-29 [8], 20 nM; in the assay with A549, 30 nM.

Take `CCCCCCCOC(=O)[C@@H]1C(C=O)=Cc2cc3c(cc2[C@H]1c1cc(OC)c(OC)c(OC)c1)OCO3`: the Activity in the assay with HT-29 [1] is reported as 0.4%; in the assay on HT-29 [2], 82.3%; with HT-29 [3], 14.6%; in the assay on HT-29 [4], 29.2%; with HT-29 [5], 25.3%; in the assay with HT-29 [6] it was 19.6%. The Activity was 0.6% with HT-29 [9]; 42.6% in the assay on HT-29 [10]; 15.9% in the assay with HT-29 [11]; 23.2% in the assay with HT-29 [12]; 29.6% with HT-29 [13]; 16.7% in the assay on HT-29 [14]. Besides, the result in the assay with HT-29 [7] was inactive. Further, the GI50 was determined as 2500 nM in the assay on MDA-MB-231, 1000 nM with HT-29 [8] and 1000 nM with A549.

For `COc1cc([C@@H]2c3cc4c(cc3C=C(C=O)[C@H]2C(=O)OC/C=C/c2ccccc2)OCO4)cc(OC)c1OC`, the Activity worked out at 22% with HT-29 [1]; 33.7% in the assay with HT-29 [2]; 1.4% in the assay with HT-29 [3]; 5.2% in the assay with HT-29 [4]; 5.3% in the assay with HT-29 [5]; 0.4% in the assay with HT-29 [6]. Further, the Activity with HT-29 [9] is 23.2%; with HT-29 [10], 1.8%; in the assay on HT-29 [11] it was 85.3%; with HT-29 [12] it was 96.4%; in the assay on HT-29 [13] it was 4.2%; with HT-29 [14], 21.1%. In addition, the outcome with HT-29 [7] was Active. Moreover, the results for the GI50 in the assay on MDA-MB-231, in the assay with HT-29 [8] and in the assay with A549 were 130 nM, 36 nM and 32 nM, respectively.

In the case of `COc1cc([C@@H]2c3cc4c(cc3C=C(C=O)[C@H]2C(=O)OCCCBr)OCO4)cc(OC)c1OC`, the Activity with HT-29 [1] was 0.3%; in the assay on HT-29 [2] it was 67.7%; in the assay with HT-29 [3] it was 46.9%; with HT-29 [4], 34.6%; with HT-29 [5], 38.9%; in the assay with HT-29 [6], 29.2%. Moreover, the Activity is reported as 0.4% in the assay on HT-29 [9]; 9.7% in the assay with HT-29 [10]; 18.1% in the assay with HT-29 [11]; 14.2% with HT-29 [12]; 8.4% in the assay with HT-29 [13]; 31.6% with HT-29 [14]. The outcome in the assay with HT-29 [7] was inactive. Also, the GI50 with MDA-MB-231 came to 170 nM; in the assay on HT-29 [8] it was 140 nM; in the assay with A549, 130 nM.

These data come from ChEMBL document CHEMBL1154766, “Synthesis and biological evaluation of new podophyllic aldehyde derivatives with cytotoxic and apoptosis-inducing activities” (2010).
